ChEMBL document CHEMBL2169773, “Modified acidic nonsteroidal anti-inflammatory drugs as dual inhibitors of mPGES-1 and 5-LOX” (J Med Chem, 2012)
Active and inactive are the calls of the source. No cut-off for these calls is given here.

Assays:
[1] = target: T1, Prostaglandin G/H synthase 1 (Ovis aries) (UniProt P05979); test: Inhibition of ovine COX1 assessed as inhibition of 12-HHT formation preincubated at 10 uM for 5 mins before arachidonic acid addition by HPLC analysis
T1 sequence (whole entry): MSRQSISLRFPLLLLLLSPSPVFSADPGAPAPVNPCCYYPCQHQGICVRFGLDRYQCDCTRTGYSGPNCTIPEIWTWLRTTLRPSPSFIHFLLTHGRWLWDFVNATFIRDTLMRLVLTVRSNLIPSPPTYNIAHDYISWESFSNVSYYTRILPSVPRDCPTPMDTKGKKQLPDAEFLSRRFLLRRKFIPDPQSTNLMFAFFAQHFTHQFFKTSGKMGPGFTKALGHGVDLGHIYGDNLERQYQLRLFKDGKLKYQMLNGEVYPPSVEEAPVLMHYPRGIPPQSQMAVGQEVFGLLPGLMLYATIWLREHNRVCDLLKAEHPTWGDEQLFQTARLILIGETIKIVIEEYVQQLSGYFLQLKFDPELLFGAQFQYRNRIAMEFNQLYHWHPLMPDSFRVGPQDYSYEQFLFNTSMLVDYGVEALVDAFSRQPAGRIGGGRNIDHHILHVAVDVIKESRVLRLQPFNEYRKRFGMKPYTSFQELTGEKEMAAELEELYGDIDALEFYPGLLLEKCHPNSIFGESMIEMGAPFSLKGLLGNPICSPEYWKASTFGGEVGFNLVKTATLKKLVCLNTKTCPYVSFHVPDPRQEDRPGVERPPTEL

[2] = target: T2, Prostaglandin E synthase (Homo sapiens, UniProt O14684); test: Inhibition of mPGES-1 in human IL-1beta-stimulated A549 cell microsomes assessed as inhibition of PGE2 formation from PGH2 after 15 mins by RP-HPLC analysis; parameters: species or system Microsome
T2 sequence (O14684 whole entry): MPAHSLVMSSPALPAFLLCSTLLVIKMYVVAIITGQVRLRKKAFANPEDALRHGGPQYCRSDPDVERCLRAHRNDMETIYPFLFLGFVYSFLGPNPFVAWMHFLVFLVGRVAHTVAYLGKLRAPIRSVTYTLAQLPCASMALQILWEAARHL

[3] = target: T3, Polyunsaturated fatty acid 5-lipoxygenase (Homo sapiens, UniProt P09917); test: Inhibition of 5-lipoxygenase in A23187-stimulated human neutrophils assessed as inhibition of enzyme product formation by RP-HPLC analysis
T3 sequence (P09917 whole entry): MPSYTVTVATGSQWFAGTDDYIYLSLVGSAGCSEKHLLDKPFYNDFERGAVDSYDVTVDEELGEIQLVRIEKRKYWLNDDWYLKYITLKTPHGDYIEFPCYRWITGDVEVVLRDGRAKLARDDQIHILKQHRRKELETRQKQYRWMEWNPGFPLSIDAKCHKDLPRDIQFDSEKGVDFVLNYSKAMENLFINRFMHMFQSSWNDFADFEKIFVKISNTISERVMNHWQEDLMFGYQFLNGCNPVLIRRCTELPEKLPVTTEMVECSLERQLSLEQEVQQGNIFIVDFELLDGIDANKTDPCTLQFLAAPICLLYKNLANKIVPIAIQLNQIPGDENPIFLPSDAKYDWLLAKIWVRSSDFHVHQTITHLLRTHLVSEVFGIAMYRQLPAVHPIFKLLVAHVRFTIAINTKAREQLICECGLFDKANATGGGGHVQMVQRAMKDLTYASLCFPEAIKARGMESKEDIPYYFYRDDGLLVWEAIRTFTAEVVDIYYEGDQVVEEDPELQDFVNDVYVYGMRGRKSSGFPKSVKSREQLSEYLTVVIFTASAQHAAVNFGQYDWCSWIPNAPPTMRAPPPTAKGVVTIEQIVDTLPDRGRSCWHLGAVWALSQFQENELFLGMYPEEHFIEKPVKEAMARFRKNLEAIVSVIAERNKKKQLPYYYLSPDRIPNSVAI
Procedure, shortened: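 Whole-cell assay in human neutrophils stimulated with A23187 plus 20 μM exogenous arachidonic acid as substrate; BWA4C as reference inhibitor. IC50 calculated for selected compounds; mean with SE, n = 3−5.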

[4] = target: T1, Prostaglandin G/H synthase 1 (Ovis aries); test: Inhibition of ovine COX1 assessed as inhibition of 12-HHT formation measuring remaining activity preincubated at 10 uM for 5 mins before arachidonic acid addition by HPLC analysis
Procedure, shortened: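 Isolated ovine COX-1 in a cell-free assay, 5 μM arachidonic acid as substrate; compounds at fixed 10 μM. 12-HHT formation expressed as % activity versus vehicle control; mean with SE, n = 3.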

[5] = target: T4, Prostaglandin E synthase (Homo sapiens) (UniProt O14684); test: Inhibition of mPGES-1 in human IL-1beta-stimulated A549 cell microsomes assessed as remaining activity measuring PGE2 formation from PGH2 at 10 uM after 15 mins by RP-HPLC analysis; details: Microsome
T4 sequence (whole entry): T2 sequence (O14684 whole entry)
Procedure, shortened: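 Cell-free assay with microsomes from human A549 cells; PGE2 generation from 20 μM PGH2 substrate; compounds tested at 10 μM. Result given as % PGE2 formation remaining versus vehicle control; MK-886 reference; mean with SE, n = 3−5.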

[6] = target: T5, Polyunsaturated fatty acid 5-lipoxygenase (Homo sapiens) (UniProt P09917); test: Inhibition of 5-lipoxygenase in A23187-stimulated human neutrophils assessed as remaining activity measuring enzyme product formation at 10 uM by RP-HPLC analysis relative to vehicle-treated control
T5 sequence (whole entry): T3 sequence (P09917 whole entry)
Procedure, shortened: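 Human neutrophils (whole cells) stimulated with A23187 and 20 μM exogenous arachidonic acid; test compounds at 10 μM. Activity expressed as % remaining versus vehicle control; BWA4C as reference inhibitor; mean with SE, n = 3−5.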

For `O=C(O)Cc1cn(-c2ccccc2)nc1-c1ccc(C#Cc2ccccc2)cc1`, the inhibition [1] was “inactive”, the IC50 ([2]; read-out: IC50) was 0.4 µM and the IC50 ([3]; read-out: IC50) was 5 µM.
`Cc1c(CC(=O)O)c2cc(C#Cc3ccccc3)ccc2n1Cc1ccc(Cl)cc1` was tested, and the inhibition [1] was “inactive”, the IC50 ([2]; read-out: IC50) was 2.5 µM and the IC50 ([3]; read-out: IC50) was 0.9 µM.
In the case of `O=C(O)Cc1cn(-c2ccccc2)nc1-c1ccc(C#Cc2ccc(Cl)cc2)cc1`, the inhibition [1] is reported as “inactive”, the IC50 ([2]; read-out: IC50) is reported as 0.16 µM and the Activity [4] is reported as 77.8%. It also gave an IC50 ([3]; read-out: IC50) of 3.7 µM.
With `O=C(Cc1cn(-c2ccccc2)nc1-c1ccc(C#Cc2cccc(Cl)c2)cc1)NS(=O)(=O)c1ccc(Cl)cc1` the inhibition [1] was “inactive”, the IC50 ([2]; read-out: IC50) was 0.8 µM and the IC50 ([3]; read-out: IC50) was 2.3 µM.
For `CCOC(=O)Cc1c(C)n(Cc2ccc(Cl)cc2)c2ccc(C#Cc3ccccc3)cc12`, the inhibition [1] was “inactive” and the Activity [5] was 86.1%.
In the case of `COc1ccc2c(c1)c(C(=O)NCc1ccc(S(C)(=O)=O)cc1)c(C)n2C(=O)c1ccc(Cl)cc1`, the inhibition [1] is reported as “inactive” and the Activity [5] is reported as 68.7%.
In the case of `O=C(Cc1cn(-c2ccccc2)nc1-c1ccc(C#Cc2ccc(Cl)cc2)cc1)NS(=O)(=O)c1ccc(Cl)cc1`, the inhibition [1] is reported as “inactive”, the IC50 ([2]; read-out: IC50) is reported as 0.35 µM and the Activity [4] is reported as 70.1%. The IC50 ([3]; read-out: IC50) was 4.7 µM.
In the case of `Cc1ccc(S(=O)(=O)NC(=O)Cc2cn(-c3ccccc3)nc2-c2ccc(Cl)cc2)cc1`, the inhibition [1] is reported as “inactive”, the IC50 ([2]; read-out: IC50) is reported as 3.4 µM and the IC50 ([3]; read-out: IC50) is reported as 2.5 µM.
With `CS(=O)(=O)NC(=O)Cc1cn(-c2ccccc2)nc1-c1ccc(Cl)cc1` the Activity [6] was 72.1%, the inhibition [1] was “inactive” and the Activity [5] was 98%.
With `O=C(O)Cc1cn(-c2ccccc2)nc1-c1ccc(C#Cc2cccc(Cl)c2)cc1` the inhibition [1] was “inactive”, the IC50 ([2]; read-out: IC50) was 0.18 µM and the IC50 ([3]; read-out: IC50) was 3.9 µM.
With `O=C(Cc1cn(-c2ccccc2)nc1-c1ccc(Cl)cc1)NS(=O)(=O)c1ccc(Cl)cc1` the inhibition [1] was “inactive”, the IC50 ([2]; read-out: IC50) was 2.3 µM and the IC50 ([3]; read-out: IC50) was 2.9 µM.
`COc1ccc2cc(C(C)C(=O)NS(C)(=O)=O)ccc2c1` (stereo not drawn) was tested, and the inhibition [1] was “inactive”, the IC50 [3] was “Not Active” and the Activity [5] was 92.5%.
For `COc1ccc2cc([C@H](C)C(=O)O)ccc2c1` [NAPROXEN], the IC50 ([2]; a549) was “Not Active” and the IC50 [3] was “Not Active”.
In the case of `CC(C)Cc1ccc(C(C)C(=O)NS(C)(=O)=O)cc1` (stereo not drawn), the Activity [6] is reported as 91.2%, the inhibition [1] is reported as “inactive” and the Activity [5] is reported as 67.9%.
With `O=C(O)Cc1cn(-c2ccccc2)nc1-c1ccc(Cl)cc1` [LONAZOLAC CALCIUM] the Activity [6] was 59.7% and the IC50 ([2]; read-out: IC50) was 45 µM.
`Cc1ccc(S(=O)(=O)NC(=O)Cc2c(C)n(Cc3ccc(Cl)cc3)c3ccc(Br)cc23)cc1` was tested, and the inhibition [1] was “inactive”, the IC50 ([2]; read-out: IC50) was 1.75 µM and the IC50 ([3]; read-out: IC50) was 1.7 µM.
For `COc1ccc2c(c1)c(CC(=O)NS(=O)(=O)c1ccc(C)cc1)c(C)n2C(=O)c1ccc(Cl)cc1`, the inhibition [1] was “inactive”, the IC50 ([2]; read-out: IC50) was 6.4 µM and the Activity [4] was 89.4%. It also gave an IC50 ([3]; read-out: IC50) of 2.9 µM.
For `CC(C(=O)O)c1cccc(C(=O)c2ccccc2)c1` (stereo not drawn) [KETOPROFEN], the IC50 [3] was “Not Active”.
`Cc1ccc(S(=O)(=O)NC(=O)Cc2c(C)n(Cc3ccc(Cl)cc3)c3ccc(C#Cc4ccccc4)cc23)cc1` was tested, and the inhibition [1] was “inactive”, the IC50 ([2]; read-out: IC50) was 2.8 µM and the Activity [4] was 83.1%. For the same molecule, the IC50 ([3]; read-out: IC50) was 1.5 µM.
With `O=C(Cc1cn(-c2ccccc2)nc1-c1ccc(Cl)cc1)NS(=O)(=O)c1ccccc1` the inhibition [1] was “inactive”, the IC50 ([2]; read-out: IC50) was 5.9 µM and the IC50 ([3]; read-out: IC50) was 6.8 µM.
With `COc1ccc2c(c1)c(CC(=O)O)c(C)n2C(=O)c1ccc(Cl)cc1` [INDOMETHACIN] the IC50 ([2]; read-out: IC50) was 40.6 µM, the Activity [4] was 23.3% and the IC50 [3] was “Not Active”.
In the case of `Cc1ccc(S(=O)(=O)NC(=O)C(C)c2ccc(CC(C)C)cc2)cc1` (stereo not drawn), the Activity [6] is reported as 67.7%, the inhibition [1] is reported as “inactive” and the Activity [5] is reported as 78.6%.
For `CC(C)Cc1ccc(C(C)C(=O)O)cc1` (stereo not drawn) [IBUPROFEN], the IC50 [3] was “Not Active” and the Activity [5] was 81.2%.
With `COc1ccc2c(c1)c(CC(=O)NS(C)(=O)=O)c(C)n2C(=O)c1ccc(Cl)cc1` the Activity [6] was 64.9%, the inhibition [1] was “inactive” and the Activity [5] was 73.6%.
In the case of `O=C(Cc1cn(-c2ccccc2)nc1-c1ccc(C#Cc2ccccc2)cc1)NS(=O)(=O)c1ccc(Cl)cc1`, the inhibition [1] is reported as “inactive”, the IC50 ([2]; read-out: IC50) is reported as 0.2 µM and the IC50 ([3]; read-out: IC50) is reported as 1.6 µM.
`COc1ccc2cc(C(C)C(=O)NS(=O)(=O)c3ccc(C)cc3)ccc2c1` (stereo not drawn) was tested, and the inhibition [1] was “inactive”, the IC50 [3] was “Not Active” and the Activity [5] was 72.8%.
`Cc1ccc(S(=O)(=O)NC(=O)Cc2cn(-c3ccccc3)nc2-c2ccc(-c3ccccc3)cc2)cc1` was tested, and the inhibition [1] was “inactive”, the IC50 ([2]; read-out: IC50) was 1.7 µM and the Activity [4] was 99.1%. The IC50 ([3]; read-out: IC50) was 3.5 µM.
`CC(C(=O)NS(C)(=O)=O)c1cccc(C(=O)c2ccccc2)c1` (stereo not drawn) was tested, and the Activity [6] was 90.7%, the inhibition [1] was “inactive” and the Activity [5] was 78.6%.
In the case of `Cc1ccc(S(=O)(=O)NC(=O)C(C)c2cccc(C(=O)c3ccccc3)c2)cc1` (stereo not drawn), the Activity [6] is reported as 78.9%, the inhibition [1] is reported as “inactive” and the Activity [5] is reported as 76.3%.
`Cc1c(CC(=O)NS(=O)(=O)c2ccc(Cl)cc2)c2cc(C#Cc3ccccc3)ccc2n1Cc1ccc(Cl)cc1` was tested, and the inhibition [1] was “inactive”, the IC50 ([2]; read-out: IC50) was 1.8 µM and the IC50 ([3]; read-out: IC50) was 2 µM.
